Reference: ChEMBL document CHEMBL4270578, “Synthesis and cytotoxic studies of novel 5-phenylisatin derivatives and their anti-migration and anti-angiogenic evaluation” (Eur J Med Chem, 2018)
Activity calls are given as the source filed them. The calls are words filed in the database; no cut-off is given here.

What was measured:
K562 [1] = test: Antiproliferative activity against human K562 cells after 48 hrs by MTT assay; assay type: functional, cell-based; settings: K562, 48 h
Outline: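 MTT assay on K562 cells (RPMI-1640, 10% FBS) plated at 5 × 10^4 cells/ml for 2 h, then exposed to 10–100,000 nM compound for 48 h. MTT (5 mg/mL stock) added for 4 h before absorbance read. Viability normalized to DMSO controls (100%); IC50 from nonlinear regression, three independent assays.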

HepG2 [2] = test: Antiproliferative activity against human HepG2 cells after 48 hrs by MTT assay; assay type: functional, cell-based; settings: HepG2, 48 h
K562 [3] = test: Induction of morphological changes in human K562 cells assessed as elongation of cells at 30 nM after 6 hrs; assay type: functional, cell-based
Outline: (§1)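 K562 cells kept in RPMI-1640 with 10% FBS, 2.05 mM glutamine and penicillin/streptomycin at 37 °C, 5% CO2. Exposed to 30 nM drug alongside DMSO-treated controls. Cell morphology examined by microscopy.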

K562 [4] = test: Induction of morphological changes in human K562 cells assessed as cell blebbing at 30 nM after 24 hrs; assay type: functional, cell-based; outline: as §1
K562 [5] = test: Induction of apoptosis in human K562 cells assessed as viable cells at 30 nM after 6 hrs by Annexin V-FITC/propidium iodide staining-based flow cytometric analysis (reference value: 95.8%); assay type: functional; settings: K562, 6 h, read-out: Activity
K562 [6] = test: Induction of apoptosis in human K562 cells assessed as early apoptotic cells at 30 nM after 6 hrs by Annexin V-FITC/propidium iodide staining-based flow cytometric analysis (reference value: 1.9%); assay type: functional
K562 [7] = test: Induction of apoptosis in human K562 cells assessed as necrotic cells at 30 nM after 6 hrs by Annexin V-FITC/propidium iodide staining-based flow cytometric analysis (reference value: 0.1%); assay type: functional
K562 [8] = test: Induction of apoptosis in human K562 cells assessed as viable cells at 30 nM after 12 hrs by Annexin V-FITC/propidium iodide staining-based flow cytometric analysis (reference value: 95.8%); assay type: functional; settings: K562, 12 h, read-out: Activity
K562 [9] = test: Induction of apoptosis in human K562 cells assessed as early apoptotic cells at 30 nM after 12 hrs by Annexin V-FITC/propidium iodide staining-based flow cytometric analysis (reference value: 1.9%); assay type: functional
K562 [10] = test: Induction of apoptosis in human K562 cells assessed as late apoptotic cells at 30 nM after 12 hrs by Annexin V-FITC/propidium iodide staining-based flow cytometric analysis (reference value: 2.2%); assay type: functional
K562 [11] = test: Induction of apoptosis in human K562 cells assessed as viable cells at 30 nM after 24 hrs by Annexin V-FITC/propidium iodide staining-based flow cytometric analysis (reference value: 95.8%); assay type: functional; settings: K562, 24 h, read-out: Activity
K562 [12] = test: Induction of apoptosis in human K562 cells assessed as early apoptotic cells at 30 nM after 24 hrs by Annexin V-FITC/propidium iodide staining-based flow cytometric analysis (reference value: 1.9%); assay type: functional
K562 [13] = test: Induction of apoptosis in human K562 cells assessed as necrotic cells at 30 nM after 24 hrs by Annexin V-FITC/propidium iodide staining-based flow cytometric analysis (reference value: 0.1%); assay type: functional
K562 [14] = test: Induction of apoptosis in human K562 cells assessed as viable cells at 30 nM after 48 hrs by Annexin V-FITC/propidium iodide staining-based flow cytometric analysis (reference value: 95.8%); assay type: functional; settings: K562, 48 h, read-out: Activity
K562 [15] = test: Induction of apoptosis in human K562 cells assessed as early apoptotic cells at 30 nM after 48 hrs by Annexin V-FITC/propidium iodide staining-based flow cytometric analysis (reference value: 1.9%); assay type: functional
K562 [16] = test: Induction of apoptosis in human K562 cells assessed as necrotic cells at 30 nM after 48 hrs by Annexin V-FITC/propidium iodide staining-based flow cytometric analysis (reference value: 0.1%); assay type: functional
K562 [17] = test: Induction of apoptosis in human K562 cells assessed as necrotic cells at 300 nM after 6 hrs by Annexin V-FITC/propidium iodide staining-based flow cytometric analysis (reference value: 0%); assay type: functional
K562 [18] = test: Induction of apoptosis in human K562 cells assessed as viable cells at 300 nM after 12 hrs by Annexin V-FITC/propidium iodide staining-based flow cytometric analysis (reference value: 95.6%); assay type: functional; settings: K562, 12 h, read-out: Activity
K562 [19] = test: Induction of apoptosis in human K562 cells assessed as early apoptotic cells at 300 nM after 12 hrs by Annexin V-FITC/propidium iodide staining-based flow cytometric analysis (reference value: 2.2%); assay type: functional
K562 [20] = test: Induction of apoptosis in human K562 cells assessed as late apoptotic cells at 300 nM after 12 hrs by Annexin V-FITC/propidium iodide staining-based flow cytometric analysis (reference value: 2.1%); assay type: functional
K562 [21] = test: Induction of apoptosis in human K562 cells assessed as viable cells at 300 nM after 24 hrs by Annexin V-FITC/propidium iodide staining-based flow cytometric analysis (reference value: 95.6%); assay type: functional; settings: K562, 24 h, read-out: Activity
K562 [22] = test: Induction of apoptosis in human K562 cells assessed as early apoptotic cells at 300 nM after 24 hrs by Annexin V-FITC/propidium iodide staining-based flow cytometric analysis (reference value: 2.2%); assay type: functional
K562 [23] = test: Induction of apoptosis in human K562 cells assessed as late apoptotic cells at 300 nM after 24 hrs by Annexin V-FITC/propidium iodide staining-based flow cytometric analysis (reference value: 2.1%); assay type: functional
K562 [24] = test: Induction of apoptosis in human K562 cells assessed as necrotic cells at 300 nM after 24 hrs by Annexin V-FITC/propidium iodide staining-based flow cytometric analysis (reference value: 0%); assay type: functional
K562 [25] = test: Induction of apoptosis in human K562 cells assessed as early apoptotic cells at 300 nM after 48 hrs by Annexin V-FITC/propidium iodide staining-based flow cytometric analysis (reference value: 2.2%); assay type: functional
K562 [26] = test: Induction of apoptosis in human K562 cells assessed as necrotic cells at 300 nM after 48 hrs by Annexin V-FITC/propidium iodide staining-based flow cytometric analysis (reference value: 0%); assay type: functional
HepG2 [27] = test: Anti-migratory activity against human HepG2 cells at 10 nM after 48 hrs by wound-healing assay relative to control; assay type: functional
Outline: (§2)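 HepG2 cells seeded at 2 × 10^5 cells/well in DMEM and grown 24 h. Monolayer scratched with a 10 μl pipette tip, then PBS-washed three times. Treated with DMSO or compound (10, 30, 100 nM) at 37 °C, 5% CO2, imaged by microscopy at 0–48 h. Migration distance measured; inhibition ratio calculated against DMSO control.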

HepG2 [28] = test: Anti-migratory activity against human HepG2 cells at 30 nM after 48 hrs by wound-healing assay relative to control; assay type: functional; outline: as §2
HepG2 [29] = test: Anti-migratory activity against human HepG2 cells at 100 nM after 48 hrs by wound-healing assay relative to control; assay type: functional; outline: as §2
HepG2 [30] = test: Anti-migratory activity against human HepG2 cells after 24 hrs by DAPI staining-based transwell assay; assay type: functional, cell-based
Outline: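 HepG2 cells in serum-free DMEM, 2 × 10^5 cells/well, placed in upper compartment of polycarbonate filter inserts; lower chamber DMEM + 10% FBS. Compound or DMSO added after 30 min; 24 h at 37 °C, 5% CO2. Filters methanol-fixed and DAPI-stained, non-migrated cells swabbed off. Migrated cells on the lower side counted in three random fields.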

IC50 (K562 [1]): 30 nM
IC50 (HepG2 [2]): 50 nM
SMILES: COc1ccc(CN2C(=O)C(=O)c3cc(-c4ccc(OC)cc4)ccc32)cc1
Activity (K562 [3]): Active
Activity (K562 [4]): Active
viability at 0.03 µM (K562 [5]): 94.4%
Activity (K562 [6]): 2.1%
Activity (K562 [7]): 0.1%
viability at 0.03 µM (K562 [8]): 92.8%
Activity (K562 [9]): 3.1%
Activity (K562 [10]): 4%
viability at 0.03 µM (K562 [11]): 88.5%
Activity (K562 [12]): 5.7%
Activity (K562 [13]): 0.4%
viability at 0.03 µM (K562 [14]): 55.6%
Activity (K562 [15]): 22.3%
Activity (K562 [16]): 1%
Activity (K562 [17]): 0.2%
viability at 0.3 µM (K562 [18]): 88.1%
Activity (K562 [19]): 5.7%
Activity (K562 [20]): 5.9%
viability at 0.3 µM (K562 [21]): 82.6%
Activity (K562 [22]): 12.4%
Activity (K562 [23]): 4.7%
Activity (K562 [24]): 0.2%
Activity (K562 [25]): 85.2%
Activity (K562 [26]): 0%
Activity (HepG2 [27]): 11.9%
Activity (HepG2 [28]): 26.9%
Activity (HepG2 [29]): 47.9%
Activity (HepG2 [30]): Dose-dependent effect
